Source: ChEMBL document CHEMBL5104184, “Chemical Toolkit for PARK7: Potent, Selective, and High-Throughput” (J Med Chem, 2022)
Values belong to the molecule of their own block, whether it stands above or below them. The source made the active and inactive calls. The calls are words filed in the database; no cut-off is given here.

What was measured:
[1] = molecular target: T1, Parkinson disease protein 7 (Homo sapiens) (UniProt Q99497); assay: Binding affinity to N-terminal GST-tagged human recombinant PARK7 expressed in Escherichia coli BL21(DE3)Rosetta2 cells at 1 uM measured after 1 hr by coomassie staining based analysis
T1 sequence (whole entry): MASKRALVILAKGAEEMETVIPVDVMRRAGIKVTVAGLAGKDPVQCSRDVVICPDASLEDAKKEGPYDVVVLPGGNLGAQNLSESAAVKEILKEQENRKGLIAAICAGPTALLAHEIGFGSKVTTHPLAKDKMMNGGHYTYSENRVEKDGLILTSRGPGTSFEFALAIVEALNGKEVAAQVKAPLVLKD
Method in brief: (§1)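 Purified recombinant PARK7 (GST-tagged in E. coli BL21(DE3) Rosetta2, tag removed by 3C protease, then gel filtration), 1 μM final. Incubated with probe at 0, 0.1, 0.5, 1, 2, 5 or 10 μM for 1 h at 37 °C in 50 mM Tris-HCl, 150 mM NaCl, 2 mM TCEP, pH 7.5. Stopped with LDS sample buffer, run on SDS-PAGE, read by fluorescence scan, then Coomassie stain.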

[2] = molecular target: T1, Parkinson disease protein 7 (Homo sapiens); assay: Binding affinity to N-terminal GST-tagged human recombinant PARK7 expressed in Escherichia coli BL21(DE3)Rosetta2 cells at 1 uM measured after 1 hr by fluorescence scanning analysis; method in brief: as §1
[3] = molecular target: Ubiquitin carboxyl-terminal hydrolase isozyme L1 (Homo sapiens) (UniProt P09936); assay: Inhibition of UCHL1 in human HEK293T cells assessed as reduction in Rho-Ub-PA-labelled UCHL1 band intensity at 5 uM incubated for 1 hr followed by incubation with Rho-Ub-PA for 30 mins by fluorescence scanning based analysis; format: cell-based; details: time 90.0 min
[4] = molecular target: Ubiquitin carboxyl-terminal hydrolase isozyme L1 (Homo sapiens) (UniProt P09936); assay: Inhibition of UCHL1 (unknown origin) using SRK59 as fluorescent probe at 2 uM preincubated for 1 hr followed by SRK59 addition for 30 mins by Gel-based competition assay; details: time 90.0 min
Method in brief: (§2)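 Recombinant PARK7 and UCHL1 (1 μM each, mixed) or PARK7 alone, in 50 mM Tris-HCl, 150 mM NaCl, 2 mM TCEP, pH 7.5. Treated with compound at 2 μM or a serial dilution for 1 h at 37 °C. Then 8RK59 probe (2 μM final) added for 30 min at 37 °C. Run on SDS-PAGE; remaining labelling read by fluorescence scan.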

[5] = molecular target: T1, Parkinson disease protein 7 (Homo sapiens); assay: Inhibition of N-terminal GST-tagged human recombinant PARK7 expressed in Escherichia coli BL21(DE3)Rosetta2 cells using DiFMUAc as substrate at 12.5 to 100 uM preincubated with enzyme for 1 hr followed by substrate addition and measured for 1 hr by DiFMUAc assay based fluorescence analysis; details: dose 12.5-100 µM, time 2.0 hrs
Method in brief: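 PARK7 GST fusion was expressed in E. coli BL21(DE3) Rosetta2, purified on glutathione beads, cut with 3C protease and polished by SEC. Enzyme at 0.1 μM final in PBS was preincubated with compound at 100, 37.5 or 12.5 μM final. DiFMUAc was then added at 300 μM final, and fluorescence (ex/em 350/450 nm) was monitored for 1 h. Run in triplicate.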

[6] = molecular target: T1, Parkinson disease protein 7 (Homo sapiens); assay: Inhibition of PARK7 in human HEK293T cells assessed as reduction in JQ-92 labelled PARK7 band intensity at 0.1 to 50 uM incubated for 1 hr followed by incubation with JQ-92 for 30 mins by fluorescence scanning based analysis; format: cell-based; details: dose 0.1-50 µM, time 90.0 min
[7] = molecular target: T1, Parkinson disease protein 7 (Homo sapiens); assay: Inhibition of PARK7 in human HEK293T cells assessed as reduction in JQ-92 labelled PARK7 band intensity at 1 uM incubated for 1 hr followed by incubation with JQ-92 for 30 mins by fluorescence scanning based analysis; format: cell-based; details: time 90.0 min
[8] = molecular target: T1, Parkinson disease protein 7 (Homo sapiens); assay: Binding affinity to PARK7 in human HEK293T cells at 0.5 uM incubated for 1 hr by fluorescence scanning based analysis; format: cell-based
[9] = molecular target: T1, Parkinson disease protein 7 (Homo sapiens); assay: Binding affinity to PARK7 in human HEK293T cells at 1 uM incubated for 1 hr by fluorescence scanning based analysis; format: cell-based
[10] = molecular target: T1, Parkinson disease protein 7 (Homo sapiens); assay: Binding affinity to PARK7 in human HEK293T cells at 0.5 to 1 uM incubated for 1 hr by western blot analysis; format: cell-based; details: dose 0.5-1 µM
[11] = molecular target: T1, Parkinson disease protein 7 (Homo sapiens); assay: Binding affinity to PARK7 in UCHL1 knockdown human HEK293T cells at 1 uM incubated for 1 hr by fluorescence scanning based analysis; format: cell-based
Method in brief: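 HEK293T cells were siRNA-transfected with Dharmafect 1 and cultured 3 days, then lysed in Triton X-100/TCEP Tris buffer (pH 7.5) with protease inhibitors. Lysate labelled with probe at 1 μM final for 1 h at 37 °C. Read by SDS-PAGE Cy5 fluorescence scan (635/655 nm), then immunoblot for UCHL1/PARK7 with actin as loading control.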

[12] = molecular target: T1, Parkinson disease protein 7 (Homo sapiens); assay: Binding affinity to N-terminal GST-tagged human recombinant PARK7 expressed in Escherichia coli BL21(DE3)Rosetta2 cells at 2 uM measured after 1 hr by coomassie staining based analysis; method in brief: as §1
[13] = molecular target: T1, Parkinson disease protein 7 (Homo sapiens); assay: Binding affinity to N-terminal GST-tagged human recombinant PARK7 expressed in Escherichia coli BL21(DE3)Rosetta2 cells at 2 uM measured after 1 hr by fluorescence scanning analysis; method in brief: as §1
[14] = molecular target: T1, Parkinson disease protein 7 (Homo sapiens); assay: Binding affinity to N-terminal GST-tagged human recombinant PARK7 expressed in Escherichia coli BL21(DE3)Rosetta2 cells at 5 uM measured after 1 hr by coomassie staining based analysis; method in brief: as §1
[15] = molecular target: T1, Parkinson disease protein 7 (Homo sapiens); assay: Binding affinity to N-terminal GST-tagged human recombinant PARK7 expressed in Escherichia coli BL21(DE3)Rosetta2 cells at 5 uM measured after 1 hr by fluorescence scanning analysis; method in brief: as §1
[16] = molecular target: T1, Parkinson disease protein 7 (Homo sapiens); assay: Inhibition of N-terminal GST-tagged human recombinant PARK7 expressed in Escherichia coli BL21(DE3)Rosetta2 cells using SRK59 as fluorescent probe at 2 uM preincubated for 1 hr followed by SRK59 addition for 30 mins by Gel-based competition assay; details: time 90.0 min; method in brief: as §2
[17] = molecular target: T1, Parkinson disease protein 7 (Homo sapiens); assay: Inhibition of N-terminal GST-tagged human recombinant PARK7 expressed in Escherichia coli BL21(DE3)Rosetta2 cells using SRK59 as fluorescent probe at 1 to 2 uM preincubated for 1 hr followed by SRK59 addition for 30 mins by Gel-based competition assay; details: dose 1-2 µM, time 90.0 min; method in brief: as §2
[18] = molecular target: Ubiquitin carboxyl-terminal hydrolase isozyme L1 (Homo sapiens) (UniProt P09936); assay: Inhibition of UCHL1 (unknown origin) using SRK59 as fluorescent probe at 20 uM preincubated for 1 hr followed by SRK59 addition for 30 mins by Gel-based competition assay; details: time 90.0 min; method in brief: as §2
[19] = molecular target: T1, Parkinson disease protein 7 (Homo sapiens); assay: Inhibition of N-terminal GST-tagged human recombinant PARK7 expressed in Escherichia coli BL21(DE3)Rosetta2 cells using SRK59 as fluorescent probe at 0.5 uM preincubated for 1 hr followed by SRK59 addition for 30 mins by Gel-based competition assay; details: time 90.0 min; method in brief: as §2
[20] = molecular target: T1, Parkinson disease protein 7 (Homo sapiens); assay: Inhibition of PARK7 in human HEK293T cells assessed as reduction in JQ-92 labelled PARK7 band intensity incubated for 1 hr followed by incubation with JQ-92 for 30 mins by fluorescence scanning based analysis; format: cell-based; details: dose 0.1-20 µM, time 90.0 min, DDE = dose-dependent effect

Chain of Ubiquitin carboxyl-terminal hydrolase isozyme L1 (Homo sapiens) (P09936 whole entry, looked up): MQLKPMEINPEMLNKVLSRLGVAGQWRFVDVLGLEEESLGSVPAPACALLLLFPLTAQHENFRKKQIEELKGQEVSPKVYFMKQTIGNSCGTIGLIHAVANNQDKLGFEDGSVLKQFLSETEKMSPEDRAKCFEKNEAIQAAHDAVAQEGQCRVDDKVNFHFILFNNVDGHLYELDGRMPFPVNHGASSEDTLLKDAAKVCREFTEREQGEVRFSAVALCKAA

Activity [1]: Active
Activity [2]: Active
SMILES: N#CN1CC[C@@H](C(=O)Nc2nc3c(s2)CN(C(=O)Cn2cc(CCCNC(=O)c4ccc(-c5c6ccc(=N)cc-6oc6cc(N)ccc56)c(C(=O)O)c4)nn2)CC3)C1

inhibition [3]: Active
inhibition [4]: Active
SMILES: N#CN1CC[C@H](C(=O)Nc2nc3c(s2)CN(C(=O)CN=[N+]=[N-])CC3)C1

SMILES: O=c1ccc(NS(=O)(=O)c2cccc(S(=O)(=O)F)c2)c[nH]1
inhibition [5]: Active
inhibition [6]: Active
inhibition [7]: 100%

Activity [8]: Active
Activity [9]: Active
Activity [10]: Active
Activity [1]: Active
Activity [11]: Active
Activity [12]: Active
Activity [13]: Active
Activity [2]: Active
SMILES: CC[N+]1=C(/C=C/C=C/C=C2/N(CCCCCC(=O)NCCCc3cn(CC(=O)N4CCc5nc(NC(=O)[C@@H]6CCN(C#N)C6)sc5C4)nn3)c3ccc(S(=O)(=O)O)cc3C2(C)C)C(C)(C)c2cc(S(=O)(=O)[O-])ccc21

inhibition [5]: Active
inhibition [6]: Active
SMILES: CCC(C)c1ccc(NC(=O)CCl)cc1 (stereo not drawn)

Activity [14]: Active
Activity [15]: Active
SMILES: CC1=CC(C)=[N+]2C1=C(CCCCc1cn(CC(=O)N3CCc4nc(NC(=O)[C@@H]5CCN(C#N)C5)sc4C3)nn1)c1c(C)cc(C)n1[B-]2(F)F

SMILES: O=C(O)c1csc(C(=O)CCl)c1
inhibition [5]: Active
inhibition [6]: Active

inhibition [16]: Active
inhibition [4]: 100%
SMILES: CN1C(=O)CC(C(=O)N2CCc3nc(NC(=O)[C@H]4CCN(C#N)C4)sc3C2)[C@@H]1c1cccnc1 (stereo partly drawn)

inhibition [3]: Active
SMILES: N#CN1CC[C@H](C(=O)Nc2ncc(N3CCOCC3)s2)C1

inhibition [16]: Active
inhibition [4]: 100%
SMILES: N#CN1CC[C@H](C(=O)Nc2nc3c(s2)CN(C(=O)Cc2ccncc2)CC3)C1

inhibition [16]: 100%
inhibition [17]: 100%
inhibition [18]: Active
inhibition [19]: Active
inhibition [20]: Dde
SMILES: N#CN1CC[C@@H](C(=O)Nc2nc3c(s2)CN(C(=O)CN=[N+]=[N-])CC3)C1

inhibition [16]: Active
inhibition [4]: 100%
SMILES: N#CN1CC[C@H](C(=O)Nc2nc3c(s2)CN(C(=O)CCCCBr)CC3)C1
